Experimental data collected from several papers.
Compare with care: the assays were run in different laboratories. Values after ≈ are worked out from the molar mass of the structure shown.
Organism: Cryptococcus neoformans
Read-out: microbial growth

With CCCCCCCCCCCCCC(O)CC(O)CO (stereo not drawn) the IC50 was 32.9 mg/L (≈ 114 µM) (broth dilution; ATCC90113).
For C[C@@H]1[C@H](O)[C@@H](C)/C=C/C=C/C=C/C=C/C=C/C=C/C=C/[C@H](O[C@@H]2O[C@H](C)[C@@H](O)[C@H](N)[C@@H]2O)C[C@@H]2O[C@](O)(C[C@@H](O)C[C@@H](O)[C@H](O)CC[C@@H](O)C[C@@H](O)CC(=O)O[C@H]1C)C[C@H](O)[C@H]2C(=O)O, the MIC was 0.68 µM (ATCC90113).
For C[C@@H]1[C@H](O)[C@@H](C)/C=C/C=C/C=C/C=C/C=C/C=C/C=C/[C@H](O[C@@H]2O[C@H](C)[C@@H](O)[C@H](N)[C@@H]2O)C[C@@H]2O[C@](O)(C[C@@H](O)C[C@@H](O)[C@H](O)CC[C@@H](O)C[C@@H](O)CC(=O)O[C@H]1C)C[C@H](O)[C@H]2C(=O)O, the IC50 was 1.14 mg/L (≈ 1.23 µM) (ATCC90113).
The MIC of O=C(CCCCCC[P+](c1ccccc1)(c1ccccc1)c1ccccc1)Nc1cc(O)c(O)c(O)c1.[Br-] is reported as 32 mg/L (broth dilution; ATCC208821; 24 h).
C=CCCCCCCCCCCCC(O)CC(O)CO (stereo not drawn) gave an IC50 of greater than 200 mg/L (broth dilution; ATCC90113).
For O=C(CCCCCCCC[P+](c1ccccc1)(c1ccccc1)c1ccccc1)Nc1ccc(O)c(O)c1.[Br-], the MIC was greater than 32 mg/L (broth dilution; ATCC208821; 24 h).
Cl.Oc1cccc2c1[nH]c1c(C3=CC4(O)CC/C=C\CCCCN5CCC3C3(CC6/C=C\CCCCN6C43)C5)nccc12 (single isomer, unassigned; (+)) has an IC50 of 2.69 mg/L (ATCC90113).
For O=C(CCCCCC[P+](c1ccccc1)(c1ccccc1)c1ccccc1)Nc1ccc(O)c(O)c1.[Br-], the MIC was greater than 32 mg/L (broth dilution; ATCC208821; 24 h).
The IC50 of C[C@@H]1[C@H](O)[C@@H](C)/C=C/C=C/C=C/C=C/C=C/C=C/C=C/[C@H](O[C@@H]2O[C@H](C)[C@@H](O)[C@H](N)[C@@H]2O)C[C@@H]2O[C@](O)(C[C@@H](O)C[C@@H](O)[C@H](O)CC[C@@H](O)C[C@@H](O)CC(=O)O[C@H]1C)C[C@H](O)[C@H]2C(=O)O is reported as 0.24 mg/L (≈ 0.26 µM) (broth dilution; ATCC90113).
